Results as given in ChEMBL document CHEMBL4028832, “Design and synthesis of 1,2,3-triazolo-phenanthrene hybrids as cytotoxic agents” (Bioorg Med Chem Lett, 2017).
Activity calls are given as the source filed them. No cut-off for these calls is given here.

Key:
DU-145 = assay: Cytotoxicity against human DU145 cells after 48 hrs by MTT assay; format: functional, cell-based; details: DU-145, 48 h
Method in brief: (§1)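 The human cancer lines and mouse 4T1 breast cells were treated with compound for 48 h and assessed by MTT assay. IC50 is the concentration giving 50% inhibition. 5-Fluorouracil served as the MTT standard.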

HeLa = assay: Cytotoxicity against human HeLa cells after 48 hrs by MTT assay; format: functional, cell-based; method in brief: as §1
PC-3 = assay: Cytotoxicity against human PC3 cells after 48 hrs by MTT assay; format: functional, cell-based; details: PC-3, 48 h; method in brief: as §1
MDA-MB-231 = assay: Cytotoxicity against human MDA-MB-231 cells after 48 hrs by MTT assay; format: functional, cell-based; details: MDA-MB-231, 48 h; method in brief: as §1
HGC-27 = assay: Cytotoxicity against human HGC27 cells after 48 hrs by MTT assay; format: functional, cell-based; details: HGC-27, 48 h; method in brief: as §1
A549 = assay: Cytotoxicity against human A549 cells after 48 hrs by MTT assay; format: functional, cell-based; details: A549, 48 h; method in brief: as §1
4T1 = assay: Cytotoxicity against mouse 4T1 cells after 48 hrs by MTT assay; format: functional, cell-based; details: 4T1, 48 h; method in brief: as §1
BT-549 = assay: Cytotoxicity against human BT549 cells after 48 hrs by MTT assay; format: functional, cell-based; details: BT-549, 48 h; method in brief: as §1
MDA-MB-453 = assay: Cytotoxicity against human MDA-MB-453 cells after 48 hrs by MTT assay; format: functional, cell-based; details: MDA-MB-453, 48 h; method in brief: as §1
Bos taurus = species: Bos taurus; assay: Binding affinity to calf thymus DNA assessed as increase in viscosity at 5 uM by Rolling-ball viscometric method

| Structure (SMILES) | IC50 (DU-145) [µM] | IC50 (HeLa) [µM] | IC50 (PC-3) [µM] | IC50 (MDA-MB-231) [µM] | IC50 (HGC-27) [µM] | IC50 (A549) [µM] | IC50 (4T1) [µM] | IC50 (BT-549) [µM] | IC50 (MDA-MB-453) [µM] | Activity (Bos taurus) |
| --- | --- | --- | --- | --- | --- | --- | --- | --- | --- | --- |
| O=c1[nH]cc(F)c(=O)[nH]1 [FLUOROURACIL] | 2.18 | 1.86 | 1.2 | 4.33 | 14.7 | 1.6 | – | – | – | – |
| COc1cc2cc(Cn3cc(COc4ccc(Br)cc4)nn3)c3cc(OC)c(OC)cc3c2cc1OC | > 20 | 3.8 | > 20 | > 20 | 3.9 | > 20 | > 20 | > 20 | > 20 | – |
| COc1cc2cc(Cn3cc(CN4C(=O)c5ccc(C)cc5C4=O)nn3)c3cc(OC)c(OC)cc3c2cc1OC | 1.87 | 2.7 | 7.12 | 4.6 | 3.5 | 12.3 | 10 | 3.9 | 6.5 | Active |
| COc1cc2cc(Cn3cc(COc4ccccc4OC)nn3)c3cc(OC)c(OC)cc3c2cc1OC | > 20 | 11.2 | > 20 | > 20 | 9.1 | > 20 | > 20 | > 20 | > 20 | – |
| COc1cc2cc(Cn3cc(COc4ccc5c(c4)OCO5)nn3)c3cc(OC)c(OC)cc3c2cc1OC | 16.7 | > 20 | 13.2 | 12.6 | 9.5 | 14.5 | 6.5 | 18.1 | 18.9 | – |
| COc1cc2cc(Cn3cc(COc4c(C)cc(C)cc4C)nn3)c3cc(OC)c(OC)cc3c2cc1OC | > 20 | 17.6 | > 20 | > 20 | > 20 | > 20 | 6.2 | 12.4 | 12.6 | – |
| COc1cc2cc(Cn3cc(CO)nn3)c3cc(OC)c(OC)cc3c2cc1OC | > 20 | 18.3 | > 20 | 6.8 | > 20 | > 20 | > 20 | 8.2 | 13.5 | – |
| COc1cc2cc(Cn3cc(COc4cc(OC)c(OC)c(OC)c4)nn3)c3cc(OC)c(OC)cc3c2cc1OC | > 20 | > 20 | > 20 | 19.2 | 14.8 | > 20 | > 20 | > 20 | > 20 | – |
| COc1cc2cc(Cn3cc(CN4CCCc5ccccc54)nn3)c3cc(OC)c(OC)cc3c2cc1OC | > 20 | > 20 | 13.9 | > 20 | > 20 | > 20 | > 20 | > 20 | > 20 | – |
